Screens from PubChem BioAssay.
Shown is part of a subset that was picked to be rich in hits.
Insulin prom act = activators of insulin promoter-driven GFP, primary screen, imaging, TRM-6 cells (human fetal islet line), eGFP reporter, cell count; activation, % at 2 µM; 130,000 compounds, 0.81% hits; plate-scaled: unstimulated 0, stimulated control 100;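 active = activation at 2 µM above a set limit, confirmed on inspection of the cell images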;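 also: share of cells whose green reporter signal exceeds an intensity cutoff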
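Assay system: TRM-6 human fetal islet cells, insulin promoter–eGFP reporter; Also added: 0.75 µM tamoxifen as reporter inducer; Schedule: 15 h tamoxifen pre-treatment, 48 h compound treatment at 37 °C; Signal: fixed-cell fluorescence microscopy, eGFP plus Hoechst; Read-out: percent activation from GFP-positive cell fraction; Control set: stimulated and unstimulated wells.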
Of the large screens only hits and unclear results are named; the others gave an inactive call.

CCOC(=O)Nc1sc(C)c(C)c1C(=O)OCC	none
O=C(CSc1ccc(-c2ccccc2)nn1)NCc1ccco1	Insulin prom act 443.8
COc1ccc(Br)cc1C(=O)O	none
O=C(CSc1nnc(-c2ccc(O)cc2)n1Cc1ccco1)c1ccccc1	Insulin prom act 77.4
O=C(Nc1ccc(Br)cc1)c1ccccc1CC[N+](=O)[O-]	none
CCc1ccc(N2C(=O)CC(N3CCC(C(=O)OC)CC3)C2=O)cc1 (stereo not given)	Insulin prom act 542.9
Cc1ccc(NC(=O)COC(=O)CCC(=O)c2ccc(C(C)(C)C)cc2)c([N+](=O)[O-])c1	none
O=C(CN1CCN(c2ccc(O)cc2)CC1)Nc1ccc(SC(F)F)cc1	none
CC(C)(C)Nc1nc(Oc2ccc(=O)[nH]n2)nc(N2CCOCC2)n1	none
Cc1[nH]c2ccccc2c1C(=O)COC(=O)Cn1c(C(F)(F)F)nc2ccccc21	none
C/C=C/C(=O)N1c2ccccc2C(C)=CC1(C)C	none
COC(=O)Cn1c(=NC(=O)c2cc(OC)cc(OC)c2)sc2cc(OC)ccc21	none
Cc1ccc(NC(=O)/C=C/c2ccc([N+](=O)[O-])s2)c(C)c1	none
CC(C)CNC(=S)NNC(=O)c1ccc(OC(F)F)cc1	none
Cc1cc(C)n(CC(=O)n2c3ccccc3c3ccccc32)n1	none
CC(C)Cc1nc(N2CCN(C(=O)c3ccco3)CC2)c(C#N)c2c1CCC2	none
Cc1cc(NC(=S)NC(=O)CC(C)C)ccc1Br	none
Cc1nc(NC(=O)CC(C)C)sc1-c1csc(Nc2ccc(Cl)cc2)n1	none
CCOc1ccccc1NC(=O)Cc1ccccc1OC	none
Cc1c(C(=O)OC(C)C)sc(NC(=O)C2CCCO2)c1C(=O)OC(C)C (stereo not given)	none
CN1CC=C2C(C#N)=C(N)C(C#N)(C#N)[C@H](c3cccc(Cl)c3)C2C1 (stereo not given in full)	none
CN(C)c1ccc(/C=N/N=C/c2ccccc2O)cc1	none
Cc1onc(-c2ccccc2Cl)c1C(=O)N1CCN(Cc2ccc3c(c2)OCO3)CC1	none
O=C(/C=C/c1ccccc1[N+](=O)[O-])N1CCCCC1	none
C=CCn1c(SCC(=O)Nc2ccc(C(=O)OC(C)C)cc2)nnc1-c1cccs1	none
O=C(Nc1ccccc1N1CCOCC1)c1ccccc1NS(=O)(=O)c1ccc(F)cc1	none
Nc1ccc(C#Cc2ccccc2)cc1	Insulin prom act 207.1
O=C(Nc1ccc(F)c(F)c1)c1oc2ccccc2c1NC(=O)C1CCCO1 (stereo not given)	none
COC(=O)c1cn(-c2ccccc2)c(C)c1C(=O)OC	Insulin prom act 592
N#Cc1ccc(N2C(=O)[C@@H]3C(C(=O)C(c4ccccc4)c4ccccc4)=NN[C@@H]3C2=O)cc1	none
CCCOC(=O)c1c(NC(=O)C2CCCO2)sc(C(=O)OC)c1C (stereo not given)	Insulin prom act 567
COc1ccccc1N(CC(=O)NCc1ccccc1)C(=O)CCC(=O)Nc1cc(C)ccn1	none
CCOC(=O)C1CCN(C(=O)/C=C/c2cccs2)CC1	none
CCOC(=O)NCCc1ccc(OC)cc1	none
COc1ccc2c(-c3ccccc3)cc(SCC(=O)NC(N)=O)nc2c1	none
O=C(COC(=O)CCC(=O)c1cccs1)Nc1ccc(Cl)cn1	none
CCOc1ccc2[nH]c(=O)c(CN(CCO)C(=O)c3ccc(OC)c(OC)c3)cc2c1	none
COc1ccc(N2CCN(S(=O)(=O)c3ccc(Cl)s3)CC2)cc1	none
Clc1cccc(N2CCN(c3nnnn3-c3ccccc3)CC2)c1	none
CN(C)c1ccc(C(=S)N2CCOCC2)cc1	Insulin prom act 150.0
Cc1occc1-c1nnc(SCC(=O)NCCc2ccccc2)n1C(C)c1ccccc1 (stereo not given)	none
COc1cc(OC)c(S(=O)(=O)N2CCCCC2)cc1S(=O)(=O)N1CCCCC1	none
c1ccc2nc3c(nc2c1)[nH]c1ccccc13	Insulin prom act 300
Cc1ccc(/C(O)=C2/C(=O)C(=O)N(CCN3CCOCC3)C2c2cccs2)cc1 (stereo not given)	none
COc1ccc2nc(NC(=O)Nc3ccccc3)sc2c1	none
COc1cc(/C=C(\C#N)c2ccccn2)ccc1OCC(=O)Nc1cccc(C(F)(F)F)c1	Insulin prom act 280.0
O=C(CNC(=O)c1ccc(S(=O)(=O)N2CCCCC2)cc1)N/N=C/c1ccco1	none
O=C(COc1ccc(Cl)cc1Cl)Nc1c(-c2cccs2)nc2ccccn12	none
O=C(Nc1cc(S(=O)(=O)N2CCCCC2)ccc1Cl)c1ccccc1NS(=O)(=O)c1ccc(F)cc1	Insulin prom act 525
Cc1ccc(-c2n[nH]c(=S)n2/N=C/c2ccncc2)cc1	none
